High-throughput results: PubChem, several laboratories
APP 5'UTR act: activators of APP 5'UTR luciferase reporter, primary screen, SH-SY5Y cells. 190,000 tested, 1% active. activation, % at 2 µM. SH-SY5Y APP 5'UTR luciferase reporter, luminescence; zero percent = DMSO vehicle wells;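 active means activation above a set limit, based on mean plus 3 SD of controls, cut at about 140% in these data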
FLuc inh counter: firefly luciferase enzyme inhibitors, primary screen, artefact control for luciferase-based inhibitor screens, biochemical, luminescence, ATPLite; 200,000 tested, 1.5% active; inhibition, % at 10 µM; Luciferin 4-monooxygenase (Photinus pyralis), P08659; 10 min; AID 1006, 2008;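 active means inhibition above about 50% when tested at 10 µM, limit read from the data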
Target sequence (P08659 whole entry, looked up): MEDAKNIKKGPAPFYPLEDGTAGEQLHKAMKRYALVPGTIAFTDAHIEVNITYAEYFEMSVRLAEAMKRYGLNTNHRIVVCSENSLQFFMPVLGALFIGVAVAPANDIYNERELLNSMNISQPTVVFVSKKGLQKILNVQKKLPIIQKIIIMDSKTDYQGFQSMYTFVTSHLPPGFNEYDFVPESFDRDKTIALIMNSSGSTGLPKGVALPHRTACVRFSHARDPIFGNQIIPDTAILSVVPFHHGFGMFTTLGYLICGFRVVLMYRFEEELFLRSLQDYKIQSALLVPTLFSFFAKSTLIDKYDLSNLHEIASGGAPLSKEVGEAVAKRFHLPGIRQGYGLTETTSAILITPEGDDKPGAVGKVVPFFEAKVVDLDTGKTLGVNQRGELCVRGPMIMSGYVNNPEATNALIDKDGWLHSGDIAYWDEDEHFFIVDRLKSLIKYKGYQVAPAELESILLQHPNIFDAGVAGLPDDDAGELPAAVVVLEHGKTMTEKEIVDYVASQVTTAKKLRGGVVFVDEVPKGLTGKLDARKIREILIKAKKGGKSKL
STAT1 act: STAT1 signaling activators, primary screen, cell-based, HTS, luciferase reporter; NIH 3T3 STAT1-luciferase reporter, IFN-gamma, luminescence; 100% = IFN-gamma alone, no compound; activation (% of control), % at 5.5 µM; 200,000 tested, 2.6% active; AID 932, 2007;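 active means activation above the screen-wide mean activation plus 3 SD, cut at about 130% in these data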;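 further: raw ratio to IFN-gamma control signal so 100% means no change and 0% no light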
FLuc stim CS: FLuc activators, initial screening, artefact control for FLuc-dependent activation tests, biochemical, ATPlite luminescence. activation factor at 10 µM. ATPlite luciferase biochemical, 10 min; 0 = ATP-free wells, 1 = DMSO control. 200,000 tested, under 10 active;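 active means luciferase activation factor, scaled between plate controls, of at least 2 with compound at 10 µM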
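System: Luciferase/luciferin detection reagent, cell-free biochemical luciferase assay | Medium: PBS buffer for ATP | Dosing: Test compounds dosed from 2 mM stocks in 100% DMSO | Timing: 10 min at ambient temperature | Signal: Luminescence measurement of luciferase light output | Evaluation: Luciferase activation, seen as luminescence increase over controls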
NF-kB neuron act: activators of NF-kB expression in neurons, primary screen, cell-based, HTS; human neuronal cells, NF-kB reporter expression; active compounds read high; AID 1239, 2008; 190,000 tested, 1.6% active; fold change at 12.5 µM; in the data active means fold change above about 3.3
* hit, by the source's call; . = no result given. In the library only some 4.1% were active in any assay of this set; here they are far more common.

SMILES | APP 5'UTR act | FLuc inh counter | STAT1 act | FLuc stim CS | NF-kB neuron act
Cc1ccc(-n2ncc3c(=O)n(CC(=O)N4CCCc5ccccc54)cnc32)cc1C | 4 | -6 | 102 | 1.1 | 0.49
Cc1ccc(-n2nnc(-c3nccn3C)n2)cc1 | 97 | 88* | 73 | 0.1 | 4.2*
O=S(=O)(c1ccc(S(=O)(=O)N(Cc2cccs2)CC2CCCO2)cc1)N1CCCCC1 (stereo not drawn) | 21 | -4 | 129* | 1 | 1.4
CC(=O)Nc1ccc(S(=O)(=O)Nc2nc3ccccc3s2)cc1 | 16 | -7 | 98 | 1.1 | 1.1
Cc1nn(-c2ccccc2)c(N)c1-c1ccccc1 | 7 | 73* | 113 | 0.3 | 2.6
Cc1cccnc1NC(=O)Nc1ccc(F)cc1 | -2 | 5 | 136* | 0.9 | 2
O=S(=O)(c1ccccc1)N1CCN=C1SCc1cccc(Cl)c1 | 1 | -4 | 104 | 1 | 1.1
O=C1c2cccc(OCC(=O)N3CCCc4ccccc43)c2CCN1Cc1ccc(Br)cc1 | 2 | -8 | 94 | 1.1 | 0.58
N#Cc1c(NC(=O)c2nc3ncccn3n2)sc2c1CCCCC2 | -19 | 57* | 118 | 0.4 | 2.4
Cc1nn(CC2CC2)c(=O)n1-c1ccccc1 | -10 | -2 | 94 | 1 | 1.3
Cc1ccc(/C=C2/NC(=O)N(c3ccccc3)C2=O)o1 | 32 | 7 | 116 | 0.9 | 1.9
Oc1ccc(/C=C/c2ccc3ccccc3n2)cc1 | 55 | 86* | 33 | 0.1 | 2.6
O=C(NCCc1ccccc1)C1(c2ccccc2)CC1(Cl)Cl (stereo not drawn) | 2 | -2 | 95 | 1 | 3.4*
Cc1ccc(CC(=O)NCCS(=O)c2ccc(C)cc2)cc1 (stereo not drawn) | -6 | 0 | 108 | 1 | 0.95
COc1ccc2sc3ccccc3c(=O)c2c1 | 42 | 24 | 132* | 0.8 | 2.4
COc1ccc(/C=C/C(=O)c2ccccc2)c(OC)c1 | 236* | 71* | 147* | 0.3 | 7.7*
CCCCN1C2CCCC1CC(NC(=O)N(C(C)C)C(C)C)C2 (stereo not drawn) | 18 | . | 95 | . | .
Cc1cccn2cc(-c3ccccc3)nc12 | 154* | 69* | 138* | 0.3 | 4.3*
COc1nc(N=C(N)N)nc2ccc(C)cc12 | 8 | 0 | 115 | 1 | 1.2
O=C(Nc1ccc(CN2CCOCC2)cc1)c1cc2ccccc2o1 | 168* | 60* | 134* | 0.4 | 2.9
CC(NC(=O)CSc1nc2ccc(N)cc2s1)c1ccccc1 (stereo not drawn) | -13 | -8 | 94 | 1.1 | 1.1
Cc1ccc(OCc2ccc(C(=O)N3CCOCC3)cc2)cc1C | . | 9 | 142* | 0.9 | 1.8
CN(C)c1ccc(NC(=O)/C=C/c2ccccc2Cl)cc1 | 111 | 64* | 149* | 0.4 | 1.9
COc1cccc(OC)c1C(=O)NC(=S)Nc1cc(-c2nc3ccccc3[nH]2)ccc1Cl | 6 | 7 | 107 | 0.9 | 0.42
CCC(C)NC(=O)Nc1ccc(C)cc1C (stereo not drawn) | 0 | -2 | 96 | 1 | 1.1
SMILES | APP 5'UTR act | FLuc inh counter | STAT1 act | FLuc stim CS | NF-kB neuron act
COc1ccc(C(=O)Nc2ccc(C(=O)NCCc3ccccc3)cc2)cc1 | 1 | 0 | 103 | 1 | 1.1
O=C(NC(=S)Nc1ccccn1)c1ccco1 | 100 | 28 | 132* | 0.7 | 2.3
O=C(O)C(C(=O)/C=C/c1ccco1)=C1SCCS1 | 3 | 1 | 94 | 1 | 1.5
Cc1cc(/C=C(\C#N)C(=O)NC2CC2)c(C)[nH]1 | 39 | 42 | 145* | 0.6 | 2.3
CCn1cc([N+](=O)[O-])c(C(=O)Nc2ccc3c(c2)OCCO3)n1 | 61 | 56* | 116 | 0.4 | 1.6
COc1ccc(NC(=S)N2CCC(c3nc4ccccc4o3)CC2)c(OC)c1 | 6 | -2 | 99 | 1 | 1
COc1cc(C=O)ccc1OCc1ccc(Cl)nc1 | 63 | 59* | 136* | 0.4 | .
COc1cc(-c2nnc(SCC(=O)N(C)C3CCS(=O)(=O)C3)o2)cc(OC)c1OC (stereo not drawn) | 6 | 1 | 96 | 1 | 1.5
Cc1ccc(OCC(=O)N2CCCCC2)c(Br)c1 | 7 | 0 | 119 | 1 | 1.9
COc1nc(C)ccc1-c1noc(-c2ccncc2)n1 | -8 | 11 | 131* | 0.9 | 1.8
O=C(CSc1nnc(NC2CCCCC2)s1)Nc1ccc2c(c1)C(=O)c1ccccc1C2=O | 86 | 2 | 139* | 1 | 1.2
COc1ccc(C(=O)CSc2nnc(CNC(=O)c3ccc(OC)cc3)n2C)cc1 | 13 | -1 | 99 | 1 | 1
Cn1cccc1/C=N\NC(=O)Cc1ccc(Br)c2ccccc12 | 5 | 2 | 71 | 1 | 0.91
CC(C)Oc1ccccc1C1CC(=O)Nc2cc3c(cc21)OCCO3 (stereo not drawn) | -95 | -17 | 90 | 1.2 | 3.9*
S=C(NCCN1CCOCC1)NC1CCCC1 | 7 | -6 | 97 | 1.1 | 0.97
CC(C)Nc1nnc(SCC(=O)Nc2ccc3c(c2)C(=O)c2ccccc2C3=O)s1 | 112 | 8 | 127 | 0.9 | 0.59
Cc1ccccc1Nc1nnc(SCC2CCCCO2)s1 (stereo not drawn) | 146* | 60* | 129* | 0.4 | 6.1*
CCc1ccc(C(=O)COC(=O)c2cccc(N3C(=O)c4c(C)nc5ccccc5c4C3=O)c2)cc1 | 113 | 51* | 106 | 0.5 | 1.2
O=C(c1ccc(-c2cccc(C(F)(F)F)c2)o1)N1CCOCC1 | 13 | -1 | 117 | 1 | 2.1
CCCCCOC(=O)c1[nH]c2c(c1C)C(=O)C(C(=O)OC)C(C)C2 (stereo not drawn) | 28 | 4 | 109 | 1 | 2
Cc1cccc(N2CCN(S(=O)(=O)c3ccc4c(c3)CCN4C(=O)CCC(=O)O)CC2C)c1 (stereo not drawn) | 0 | -8 | 98 | 1.1 | 1.2
CCc1cc2cc(C)ccc2nc1SCC(=O)Nc1cc(C)on1 | 6 | -1 | 103 | 1 | 3.3*
Cc1ccc(C(=O)NCCn2ccc3ccccc32)cc1[N+](=O)[O-] | -3 | -6 | 111 | 1.1 | 1.3
CC1(C)Cc2ccccc2C2=NNC(=O)C2=N1 | -1 | 1 | 139* | 1 | 0.4
CC(C)Sc1nc(N)nc(-c2cccs2)c1C#N | . | 5 | 134* | 0.9 | 2.8
c1ccc(Nc2nc3ccccc3o2)cc1 | 133 | 58* | 137* | 0.4 | 5.3*
CCOc1ccc(NC(=O)Nc2ccc3nsnc3c2)cc1 | -1 | 6 | 125 | 0.9 | 1.5
Cc1ccc(NC(=O)/C=C/c2ccc(Cl)cc2)nc1 | 55 | 6 | 137* | 0.9 | 1.7
COc1ccc(Oc2nnc(C)c3ccccc23)cc1 | 38 | 14 | 130* | 0.9 | 3.5*
